Key:
Format in all cases: functional
SNB-75 = assay: Cytotoxicity against human SNB75 cells after 48 hrs by SRB assay; conditions: SNB-75, 48 h
Method in brief: (§1)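 NCI 60-cell screen. Cells grew 24 h (37 °C, 5% CO2) before compound was added. Compounds were in DMSO and diluted in medium with gentamicin, then tested at five levels (100, 10, 1.0, 0.1, 0.01 µM) with 48 h continuous exposure. Adherent cells were fixed with TCA (10% final) and stained with 0.4% SRB, absorbance read at 515 nm. A time-zero plate was included. LC50 is the concentration giving 50% loss of protein relative to time zero.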

SK-MEL-28 = assay: Cytotoxicity against human SK-MEL-28 cells after 48 hrs by SRB assay; conditions: SK-MEL-28, 48 h; for CC50: read-out: LC50 (the source's name)
Method in brief: (§2)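 NCI 60-cell-line screen. Cells preincubated 24 h at 37 °C, 5% CO2; time-zero plates TCA-fixed. Compounds dissolved in DMSO and tested at five concentrations (100, 10, 1.0, 0.1, 0.01 µM) for 48 h continuous exposure. Adherent cells fixed with cold TCA (10% final), then SRB stained; absorbance at 515 nm. GI50, TGI and LC50 calculated from growth relative to time-zero and untreated controls.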

HL-60(TB) = assay: Cytotoxicity against human HL-60(TB) cells after 48 hrs by SRB assay; conditions: HL-60, 48 h; for CC50: read-out: LC50 (the source's name); method in brief: as §2
SNB-19 = assay: Cytotoxicity against human SNB19 cells after 48 hrs by SRB assay; conditions: SNB-19, 48 h; method in brief: as §1
HOP-92 = assay: Cytotoxicity against human HOP92 cells after 48 hrs by SRB assay; conditions: HOP-92, 48 h; method in brief: as §2
Hs-578T = assay: Cytotoxicity against human Hs578T cells after 48 hrs by SRB assay; method in brief: as §2
786-0 = assay: Cytotoxicity against human 786-0 cells after 48 hrs by SRB assay; conditions: 786-0, 48 h; method in brief: as §2
OVCAR-5 = assay: Cytotoxicity against human OVCAR5 cells after 48 hrs by SRB assay; conditions: OVCAR-5, 48 h; method in brief: as §2
MDA-MB-231 = assay: Cytotoxicity against human MDA-MB-231 cells after 48 hrs by SRB assay; conditions: MDA-MB-231, 48 h; method in brief: as §2
UACC-257 = assay: Cytotoxicity against human UACC257 cells after 48 hrs by SRB assay; conditions: UACC-257, 48 h; method in brief: as §1
MCF7 = assay: Cytotoxicity against human MCF7 cells after 48 hrs by SRB assay; conditions: MCF7, 48 h; for CC50: read-out: LC50 (the source's name); method in brief: as §2
ACHN = assay: Cytotoxicity against human ACHN cells after 48 hrs by SRB assay; conditions: for CC50: read-out: LC50 (the source's name); method in brief: as §2
OVCAR-4 = assay: Cytotoxicity against human OVCAR4 cells after 48 hrs by SRB assay; conditions: OVCAR-4, 48 h; method in brief: as §2
HOP-62 = assay: Cytotoxicity against human HOP62 cells after 48 hrs by SRB assay; conditions: HOP-62, 48 h; method in brief: as §2
OVCAR-3 = assay: Cytotoxicity against human OVCAR3 cells after 48 hrs by SRB assay; conditions: OVCAR-3, 48 h; method in brief: as §2
SW-620 = assay: Cytotoxicity against human SW620 cells after 48 hrs by SRB assay; conditions: SW-620, 48 h; method in brief: as §1
NCI-H23 = assay: Cytotoxicity against human NCI-H23 cells after 48 hrs by SRB assay; conditions: NCI-H23, 48 h; for CC50: read-out: LC50 (the source's name); method in brief: as §2
DU-145 = assay: Cytotoxicity against human DU145 cells after 48 hrs by SRB assay; conditions: DU-145, 48 h; method in brief: as §2
PC-3 = assay: Cytotoxicity against human PC3 cells after 48 hrs by SRB assay; conditions: PC-3, 48 h; method in brief: as §2
A498 = assay: Cytotoxicity against human A498 cells after 48 hrs by SRB assay; conditions: A498, 48 h; for CC50: read-out: LC50 (the source's name); method in brief: as §2
[1] = Cytotoxicity against human EKVX cells after 48 hrs by SRB assay; method in brief: as §2
UO-31 = assay: Cytotoxicity against human UO31 cells after 48 hrs by SRB assay; conditions: UO-31, 48 h; method in brief: as §1
MOLT-4 = assay: Cytotoxicity against human MOLT4 cells after 48 hrs by SRB assay; conditions: MOLT-4, 48 h; method in brief: as §2
CCRF-CEM = assay: Cytotoxicity against human CCRF-CEM cells after 48 hrs by SRB assay; method in brief: as §2
TK-10 = assay: Cytotoxicity against human TK10 cells after 48 hrs by SRB assay; conditions: TK-10, 48 h; method in brief: as §1
K562 = assay: Cytotoxicity against human K562 cells after 48 hrs by SRB assay; conditions: K562, 48 h; method in brief: as §2

COc1cc(C2CC(c3ccc(Nc4ccnc5cc(Cl)ccc45)cc3)=NN2C=O)cc(OC)c1OC (stereo not drawn)
GI50 (SNB-75): 5.19 µM | LC50 (50% net cell kill) (SNB-75): > 100 µM | GI50 (SK-MEL-28): 2.22 µM | CC50 (SK-MEL-28): 14 µM | GI50 (HL-60(TB)): 2.53 µM | CC50 (HL-60(TB)): 75.8 µM | GI50 (SNB-19): 18.2 µM | LC50 (SNB-19): > 100 µM | GI50 (HOP-92): 1.83 µM | LC50 (concentration killing 50% of cells) (HOP-92): > 100 µM | GI50 (Hs-578T): 3.24 µM | LC50 (50% net cell kill) (Hs-578T): > 100 µM | GI50 (786-0): 2.31 µM | LC50 (786-0): 9.93 µM | GI50 (OVCAR-5): 69.2 µM | LC50 (OVCAR-5): > 100 µM | GI50 (MDA-MB-231): 4.39 µM | LC50 (concentration killing 50% of cells present at time zero) (MDA-MB-231): > 100 µM | GI50 (UACC-257): 2.84 µM | LC50 (UACC-257): 55.4 µM | GI50 (MCF7): 3.23 µM | CC50 (MCF7): > 100 µM | GI50 (ACHN): 3.24 µM | CC50 (ACHN): 47 µM | GI50 (OVCAR-4): 3.19 µM | LC50 (OVCAR-4): > 100 µM | GI50 (HOP-62): 4.13 µM | LC50 (50% lethal concentration) (HOP-62): 96.1 µM | GI50 (OVCAR-3): 1.91 µM | LC50 (OVCAR-3): 6.03 µM | GI50 (SW-620): 3.49 µM | LC50 (SW-620): > 100 µM | GI50 (NCI-H23): 20.4 µM | CC50 (NCI-H23): > 100 µM | GI50 (DU-145): 6.63 µM | LC50 (concentration killing 50% of cells) (DU-145): > 100 µM | GI50 (PC-3): 11.7 µM | LC50 (PC-3): > 100 µM | GI50 (A498): 15.3 µM | CC50 (A498): > 100 µM | GI50 [1]: 11.7 µM | LC50 [1]: > 100 µM | GI50 (UO-31): 4.96 µM | LC50 (UO-31): 67.5 µM | GI50 (MOLT-4): 3.36 µM | LC50 (MOLT-4): > 100 µM | GI50 (CCRF-CEM): 1.82 µM | LC50 (concentration killing 50% of cells relative to time zero) (CCRF-CEM): > 100 µM | GI50 (TK-10): 3.09 µM | LC50 (concentration giving 50% cell loss vs time zero) (TK-10): 38.6 µM

O=CN1N=C(c2cccc(Nc3ccnc4cc(Cl)ccc34)c2)CC1c1ccccc1 (stereo not drawn)
GI50 (SNB-75): 0.22 µM | LC50 (50% net cell kill) (SNB-75): > 100 µM | GI50 (SK-MEL-28): 0.76 µM | CC50 (SK-MEL-28): > 100 µM | GI50 (HL-60(TB)): 0.2 µM | CC50 (HL-60(TB)): 4.56 µM | GI50 (SNB-19): 0.6 µM | LC50 (SNB-19): > 100 µM | GI50 (HOP-92): 0.21 µM | LC50 (concentration killing 50% of cells) (HOP-92): > 100 µM | GI50 (Hs-578T): 0.29 µM | LC50 (50% net cell kill) (Hs-578T): > 100 µM | GI50 (786-0): 0.59 µM | LC50 (786-0): > 100 µM | GI50 (OVCAR-5): 1.38 µM | LC50 (OVCAR-5): > 100 µM | GI50 (MDA-MB-231): 1.15 µM | LC50 (concentration killing 50% of cells present at time zero) (MDA-MB-231): > 100 µM | GI50 (UACC-257): 0.33 µM | LC50 (UACC-257): > 100 µM | GI50 (MCF7): 0.34 µM | CC50 (MCF7): > 100 µM | GI50 (ACHN): 0.86 µM | CC50 (ACHN): > 100 µM | GI50 (OVCAR-4): 0.56 µM | LC50 (OVCAR-4): > 100 µM | GI50 (HOP-62): 0.51 µM | LC50 (50% lethal concentration) (HOP-62): > 100 µM | GI50 (K562): 0.26 µM | LC50 (concentration killing 50% of cells) (K562): > 100 µM | GI50 (OVCAR-3): 0.28 µM | LC50 (OVCAR-3): 7.38 µM | GI50 (SW-620): 0.35 µM | LC50 (SW-620): > 100 µM | GI50 (NCI-H23): 0.61 µM | CC50 (NCI-H23): > 100 µM | GI50 (DU-145): 0.44 µM | LC50 (concentration killing 50% of cells) (DU-145): > 100 µM | GI50 (A498): 0.23 µM | CC50 (A498): > 100 µM | GI50 [1]: 0.95 µM | LC50 [1]: > 100 µM | GI50 (UO-31): 0.41 µM | LC50 (UO-31): > 100 µM | GI50 (MOLT-4): 0.39 µM | LC50 (MOLT-4): > 100 µM | GI50 (CCRF-CEM): 0.37 µM | LC50 (concentration killing 50% of cells relative to time zero) (CCRF-CEM): > 100 µM

— ChEMBL document CHEMBL2417469, “Synthesis of novel analogs of 2-pyrazoline obtained from [(7-chloroquinolin-4-yl)amino]chalcones and hydrazine as potential antitumor and antimalarial agents” (Eur J Med Chem, 2013)
